High-throughput results from PubChem BioAssay.
Sampled rows, rich in hits. Any-hit rate of the full collection: about 2.1%.
PGC1a acetyl inh = lowers PGC1a acetylation signal in U2OS cells | AlphaScreen anti-acetyl-lysine; with virally co-expressed GCN5 acetyltransferase | inhibition, % at 15.6 µM | actives 0.17% (n = 350,000) | AID 651687;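 active = every replicate shows inhibition of at least 40%; inconclusive = mean inhibition at least 40% but some replicate below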;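 also: 0% = neutral control wells and 100% = positive control wells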
EWS-Fli inh = EWS/Fli transcriptional activity inhibition; A673 NR0B1-luciferase reporter, viability-normalised; inhibition, % at 12.6 µM; actives 0.67% (n = 350,000);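 active = mean inhibition of at least 50% after viability correction, with every replicate also passing that limit; inconclusive = mean reaches 50% but only one of two replicates passes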;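 also: firefly luciferase signal divided by Alamar Blue viability fluorescence both relative to DMSO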
MLL AF4-AF9 inh = blocks AF4 peptide binding to human AF9; P42568; AlphaScreen, biotin-AF4 peptide binding to FLAG-AF9; inhibition, % at 10 µM; actives 0.47% (n = 350,000); AID 651704;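 active = every replicate reaching a set inhibition limit, whatever the replicate mean, cut at about 25% in these data; inconclusive = mean inhibition reaches that limit but some replicates miss it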;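 also: 0% = plate neutral control median and 100% = total signal loss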
Target sequence (P42568 whole entry, looked up): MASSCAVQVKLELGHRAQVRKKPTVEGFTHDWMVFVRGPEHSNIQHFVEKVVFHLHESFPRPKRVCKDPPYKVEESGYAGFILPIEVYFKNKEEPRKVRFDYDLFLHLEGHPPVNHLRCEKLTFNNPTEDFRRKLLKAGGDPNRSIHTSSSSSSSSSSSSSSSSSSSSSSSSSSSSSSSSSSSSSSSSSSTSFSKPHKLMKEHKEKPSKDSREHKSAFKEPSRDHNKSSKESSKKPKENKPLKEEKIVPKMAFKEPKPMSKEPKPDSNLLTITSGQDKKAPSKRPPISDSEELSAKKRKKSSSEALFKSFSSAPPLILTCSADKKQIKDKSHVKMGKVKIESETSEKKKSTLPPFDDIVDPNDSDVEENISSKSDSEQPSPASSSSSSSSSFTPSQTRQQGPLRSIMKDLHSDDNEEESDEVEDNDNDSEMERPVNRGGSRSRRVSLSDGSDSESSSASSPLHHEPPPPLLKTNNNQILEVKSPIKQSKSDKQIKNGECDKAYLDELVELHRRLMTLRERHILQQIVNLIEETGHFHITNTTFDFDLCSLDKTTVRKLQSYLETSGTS
INS-1E GSIS act = primary screen for activators of insulin secretion dependent on glucose, INS-1E cells, GLuc reporter luminescence. actives 0.61% (n = 370,000). INS-1E GLuc reporter insulin secretion, 2-3 h. activation, % at 16.6 µM;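 active = lowest replicate activation of at least 40%, so every replicate reaches that level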;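 also: 0% = median of neutral control wells and 100% = median of IBMX positive control wells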
XiGFP reactiv = X-chromosome reactivation activator. XiGFP mouse fibroblasts, % GFP-positive cells imaging, 3 d; cells co-treated with 5-aza-dC sensitizer; scaled so ellipticine positive control = 100%. activation, % at 7.58 µM. actives 0.055% (n = 360,000). AID 743238;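 active = mean normalized replicate activation at least 10% and every replicate at or above 10%; inconclusive = only one of the two criteria met; inactive = mean below 10% and not all replicates reach 10%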;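 also: 0% = median of on-plate neutral control wells and 100% = ellipticine 6 µM median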
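assay system = SV40-immortalized XiGFP fibroblast cells, line 68-5-11 | buffer or medium = DMEM plus 5-aza-dC sensitizer | doses = single-point pinned compound dosing | times = 3-day compound exposure, then 15 min fixation at room temperature | benchmarks = positive control ellipticine, 6 µM final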
PAX8 inh HTS = lowers PAX8-driven luciferase in RMG-I cells | inhibition, % at 12.6 µM | RMG-I TPO-luciferase reporter, SteadyGlo, 24 h | actives 1.2% (n = 360,000) | AID 652154;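 active = mean replicate inhibition at least 60% with every replicate also reaching 60%; inconclusive = only one of the two criteria is met; inactive = mean below 60% and not all replicates reaching 60%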;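 also: luciferase light reporting Pax8 driven TPO promoter activity; plate controls were median of neutral control wells for no effect and mitoxantrone controls for full effect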
DNA binder FP = binds DNA displacing acridine orange. salmon sperm DNA acridine orange fluorescence polarization. AC35, µM (titrated, usually from 68 µM), for inactives: at the highest dose activity change, negative = DNA binding. actives 2% (n = 640). shares compounds with EWS-Fli inh;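 active = fitted curve reaches a 35% signal fall AC35 below twice the sample's top valid tested dose, actives reach about 48 µM in these data; inactive = the rest, including activity in the rising direction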;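 also: lower polarization ratio signals compound binding to DNA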
The depositor's hits bear a star; ? = inconclusive; · = no result shown; [ ] = dose if it differs, or a comment.

SMILES	PGC1a acetyl inh	EWS-Fli inh	MLL AF4-AF9 inh	INS-1E GSIS act	XiGFP reactiv	PAX8 inh HTS	DNA binder FP
C[C@H]1CN([C@@H](C)CO)C(=O)c2cc(NC(=O)NC3CCCCC3)ccc2O[C@H]1CN(C)Cc1ccc2c(c1)OCO2	-1	18	-1	-31	0	9	·
COC(=O)c1cccc(NC(=O)NC(=O)c2ccccc2Cl)c1	·	86*	1	0	0	30	-13%
Cn1ccc2cc(-c3ccc4ncnc(NCc5cccs5)c4c3)ccc21	-4	51*	1	·	0	83*	-13%
C[C@@H]1CCCCO[C@@H](CN(C)Cc2ccc(C(F)(F)F)cc2)[C@@H](C)CN([C@H](C)CO)C(=O)c2cc(NC(=O)CCCCCC(=O)Nc3ccccc3N)ccc2O1	-1	-18	1	-1	-1	?	·
CC(=O)c1ccc(N=C2C(=O)Nc3ccccc32)cc1	21	54*	3	-10	0	6	-9%
CCCN1C[C@@H](C)[C@H](OC)CN(C)C(=O)c2ccc(NC(=O)c3cccc(F)c3)cc2OC[C@H]1C	-7	0	?	-11	0	-6	·
C[C@H](CO)N1C[C@H](C)[C@H](CN(C)Cc2ccc(Cl)c(Cl)c2)Oc2ccc(NC(=O)Nc3ccc(C(F)(F)F)cc3)cc2CC1=O	-11	5	-1	2	-1	-8	·
C[C@H](CO)N1C[C@H](C)[C@H](CN(C)Cc2ccc(C(=O)Nc3ccccc3N)cc2)Oc2ccc(N(C)C)cc2CC1=O	37	67*	10	12	0	32	1%
COc1ccccc1-c1ccc(OCCCN2CCC(C(O)(c3ccccc3)c3ccccc3)CC2)cc1	·	71*	9	·	0	96*	-15%
COc1ccc(S(=O)(=O)N2CCCc3nc(-c4ccc(F)cc4)ccc32)cc1	·	60*	0	·	2	21	4%
O=C(COc1cc(F)ccc1[N+](=O)[O-])Nc1ccc(N2CCOCC2)cc1	·	4	3	-5	0	-10	·
COC(=O)[C@@H]1[C@H]2C[C@H]3c4[nH]c5ccccc5c4CCN3C[C@@H]2CC[C@@H]1O	0	-9	-1	27	0	-3	·
O=C(C[C@H]1CC[C@H](NC(=O)c2cnccn2)[C@@H](CO)O1)NCc1ccccc1F	·	6	1	10	0	6	·
CC(=O)N1CC[C@@H]2[C@H]1c1cc(-c3ccccc3)ccc1N(C)[C@@H]2CO	-1	1	0	2	0	5	·
COc1ccccc1NC(=O)N1[C@@H]2CNC[C@H]1[C@@H]2c1ccc(-c2ccc(C#N)cc2)cc1	1	54*	7	14	5	-5	-16%
COc1ccc(S(=O)(=O)Nc2cccc3c2O[C@H](CN(C)Cc2ccc(C(=O)Nc4ccccc4N)cc2)[C@H](C)CN([C@@H](C)CO)C3=O)cc1	13	57*	4	-6	0	·	-10%[56 µM]
CCc1ccc2oc(C(=O)N3CCN(c4ccccc4OC)CC3)cc(=O)c2c1	·	56*	1	-6	0	20	-4%
CCc1ccc(/C=C2\SC(=S)N(CCCC(=O)N3CCN(C)CC3)C2=O)cc1	13	69*	33*	-15	0	46	-24%
CC(C)(C)c1ccc(Cn2c(=O)cnc3ccccc32)cc1	-6	78*	-2	-2	0	27	-13%
O=C(O)c1cccc(N/N=C/c2ccc(OC(F)(F)F)cc2)c1	-7	74*	6	0	0	20	-8%
C[C@H](CO)N1C[C@H](C)[C@@H](CN(C)Cc2ccncc2)Oc2ccc(NC(=O)Cc3ccccc3)cc2C1=O	18	-2	2	-3	0	-18	·
CN1C(=O)c2cc(NC(=O)Nc3ccccc3F)ccc2OC[C@@H]2O[C@@H](CC(=O)NCCc3ccncc3)CC[C@H]21	-1	3	-2	1	0	2	·
CCCC#Cc1ccc([C@H]2[C@@H](CO)N(C(C)=O)[C@H]2CN(C)C(=O)C2CC2)cc1	·	3	-1	-7	0	·	·
N/C(=C\C(=O)c1cc(Cl)ccc1O)C(Cl)(Cl)Cl	-25	62*	-3	-21	0	43	-5%
C[C@@H]1CN(C)C(=O)Cc2cc(N)ccc2O[C@H]1CN(C)C	·	·	·	14	0	·	·
SMILES	PGC1a acetyl inh	EWS-Fli inh	MLL AF4-AF9 inh	INS-1E GSIS act	XiGFP reactiv	PAX8 inh HTS	DNA binder FP
CCCC#Cc1ccc2c(c1)O[C@@H](CN(C)CC1CCOCC1)[C@H](C)CN([C@H](C)CO)S2(=O)=O	-19	20	6	9	0	22	·
CCOc1ccc(CCNC(=O)CSCc2ccc(C)cc2)cc1OCC	5	1	-2	-33	0	-3	·
CC(=O)N1[C@@H]2Cn3c(ccc(C4=CCCC4)c3=O)[C@H]1[C@@H](C(=O)N[C@H](C)c1ccccc1)[C@@H]2CO	·	-1	-2	3	0	·	·
Cc1cc2sc3ccc(C#CC4(O)CCCCC4)cc3c(=O)c2cc1C	-1	91*	-11	·	0	32	5%
COc1ccc(C/C(N)=N/OC(C)=O)cc1OC	·	83*	4	3	0	10	-5%
O=C(c1ccc2c(c1)OCO2)N1CC(=O)N2[C@H](C1)[C@H](c1ccc(C#CC3CCCC3)cc1)[C@@H]2CO	·	·	·	-20	0	·	·
C[C@@H]1CN([C@H](C)CO)C(=O)c2cc(NC(=O)CCCCCC(=O)Nc3ccccc3N)ccc2O[C@@H]1CN(C)Cc1ccc(Cl)c(Cl)c1	-13	69*	5	-23	0	·	-1%
CCC(=O)Nc1ccc2c(c1)C(=O)N(C)C[C@H](OC)[C@@H](C)CN(C(=O)CC1CC1)[C@@H](C)CO2	-5	-3	0	-13	0	·	·
Cc1ccc(-c2ccc([C@H]3[C@@H](CO)N4CCCCN(C(=O)Nc5cccc(F)c5)C[C@@H]34)cc2)cc1	9	20	·	-14	0	11	·
COc1ccc(C=C2CCc3ccccc3C2=O)cc1	·	70*	-4	5	0	-96	2%
NC(=O)C1CCN(c2nc(-c3ccccc3)nc3c2oc2ccccc23)CC1	6	·	·	-8	·	·	·
COc1ccc(S(=O)(=O)N2CC[C@@H]3[C@@H](CO)Nc4ccc(-c5ccc(C#N)cc5)cc4[C@@H]32)cc1	12	60*	-21	-7	0	63*	-9%
O=C(CCCCl)Nc1nc(-c2ccc3c(c2)OCCO3)cs1	2	57*	-1	-12	0	-255	-5%
